# Reference: ChEMBL document CHEMBL4393724, “Betulin-1,4-quinone hybrids: Synthesis, anticancer activity and molecular docking study with NQO1 enzyme” (Eur J Med Chem, 2019)
# pIC50: −log10 of the molar value.
# Columns and labels:
# Type in all cases: functional, cell-based
# SNB-19 = test: Antiproliferative activity against human SNB19 cells assessed as reduction in cell viability incubated for 72 hrs by WST1 assay; conditions: for IC50: snb-19; for pIC50: Homo sapiens, SNB-19, 72 h, read-out: IC50
# COLO-829 = test: Antiproliferative activity against human COLO829 cells assessed as reduction in cell viability incubated for 72 hrs by WST1 assay; conditions: for pIC50: Homo sapiens, COLO-829, 72 h, read-out: IC50; for IC50: colo-829
# C32 = test: Antiproliferative activity against human C32 cells assessed as reduction in cell viability incubated for 72 hrs by WST1 assay; conditions: for IC50: c32; for pIC50: Homo sapiens, C32, 72 h, read-out: IC50
# Summary of the method: (§1)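 Cells held at 37 °C under 5% CO2 and seeded at 5 × 10^4 cells/well in DMEM with 10% FCS plus streptomycin and penicillin. Compounds were dissolved in DMSO and exposed for 72 h. WST-1 formazan was read at 450 nm. IC50 was derived from the mean ± SD of at least three independent experiments run in triplicate. Cisplatin served as reference.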
# MCF7 = test: Antiproliferative activity against human MCF7 cells assessed as reduction in cell viability incubated for 72 hrs by WST1 assay; conditions: for IC50: mcf7; for pIC50: Homo sapiens, MCF7, 72 h, read-out: IC50; summary of the method: as §1
# T47D = test: Antiproliferative activity against human T47D cells assessed as reduction in cell viability incubated for 72 hrs by WST1 assay; conditions: for IC50: t47d; for pIC50: Homo sapiens, T47D, 72 h, read-out: IC50
# MDA-MB-231 = test: Antiproliferative activity against human MDA-MB-231 cells assessed as reduction in cell viability incubated for 72 hrs by WST1 assay; conditions: for IC50: mda-mb-231; for pIC50: Homo sapiens, MDA-MB-231, 72 h, read-out: IC50
# A549 = test: Antiproliferative activity against human A549 cells assessed as reduction in cell viability incubated for 72 hrs by WST1 assay; conditions: for IC50: a549; for pIC50: Homo sapiens, A549, 72 h, read-out: IC50; summary of the method: as §1
SMILES,pIC50 (COLO-829),IC50 (MCF7),IC50 (T47D),IC50 (MDA-MB-231),pIC50 (MCF7),pIC50 (MDA-MB-231),pIC50 (A549),IC50 (COLO-829),pIC50 (T47D),IC50 (SNB-19),IC50 (C32),IC50 (A549),pIC50 (C32),pIC50 (SNB-19)
O=C1C(Cl)=C(Cl)C(=O)c2ccccc21 [Dichlon],4.42,Not Active,Not Active,Not Active,,,,,,Not Active,Not Active,Not Active,,
C=C(C)[C@@H]1CC[C@]2(COC3=C(Cl)C(=O)c4ccccc4C3=O)CC[C@]3(C)[C@H](CC[C@@H]4[C@@]5(C)CC[C@H](O)C(C)(C)[C@@H]5CC[C@]43C)[C@@H]12,,Not Active,,Not Active,,,4.97,Not Active,5.83,,Not Active,,,5.02
C=C(C)[C@@H]1CC[C@]2(COC3=C(Cl)C(=O)c4cccnc4C3=O)CC[C@]3(C)[C@H](CC[C@@H]4[C@@]5(C)CC[C@H](OC(C)=O)C(C)(C)[C@@H]5CC[C@]43C)[C@@H]12,,,Not Active,Not Active,4.01,,4.84,Not Active,,Not Active,Not Active,,,
C=C(C)[C@@H]1CC[C@]2(COC(C)=O)CC[C@]3(C)[C@H](CC[C@@H]4[C@@]5(C)CC[C@H](OC6=C(Cl)C(=O)c7cccnc7C6=O)C(C)(C)[C@@H]5CC[C@]43C)[C@@H]12,,Not Active,,Not Active,,,4.87,Not Active,4.06,Not Active,Not Active,,,
C#CC(=O)OC[C@]12CC[C@@H](C(=C)C)[C@@H]1[C@H]1CC[C@@H]3[C@@]4(C)CC[C@H](OC5=C(Cl)C(=O)c6ccc(C)nc6C5=O)C(C)(C)[C@@H]4CC[C@@]3(C)[C@]1(C)CC2,,,Not Active,,4.75,4.43,4.73,Not Active,,,Not Active,,,4.96
C=C(C)[C@@H]1CC[C@]2(COC3=C(Cl)C(=O)c4cccnc4C3=O)CC[C@]3(C)[C@H](CC[C@@H]4[C@@]5(C)CC[C@H](O)C(C)(C)[C@@H]5CC[C@]43C)[C@@H]12,4.02,,,,4.02,4.09,5.07,,4.88,Not Active,Not Active,,,
Cc1ccc2c(n1)C(=O)C(Cl)=C(Cl)C2=O,4.58,Not Active,Not Active,Not Active,,,,,,Not Active,Not Active,Not Active,,
C=C(COC1=C(Cl)C(=O)c2ccccc2C1=O)[C@@H]1CC[C@]2(COC(C)=O)CC[C@]3(C)[C@H](CC[C@@H]4[C@@]5(C)CC[C@H](OC(C)=O)C(C)(C)[C@@H]5CC[C@]43C)[C@@H]12,,Not Active,Not Active,,,4.21,4.27,Not Active,,Not Active,,,4.61,
C=C(C)[C@@H]1CC[C@]2(CO)CC[C@]3(C)[C@H](CC[C@@H]4[C@@]5(C)CC[C@H](O)C(C)(C)[C@@H]5CC[C@]43C)[C@@H]12 [BETULIN],,,,,4.36,4.02,4.22,Not Active,4.68,Not Active,Not Active,,,

# Now from value to molecule, other results behind:
pIC50 (COLO-829),IC50 (MCF7),IC50 (T47D),IC50 (MDA-MB-231),pIC50 (MCF7),pIC50 (MDA-MB-231),pIC50 (A549),IC50 (COLO-829),pIC50 (T47D),SMILES,IC50 (SNB-19),IC50 (C32),IC50 (A549),pIC50 (C32),pIC50 (SNB-19)
4.03,,Not Active,,4.05,5.23,6.19,,,C=C(C)[C@@H]1CC[C@]2(COC3=C(Cl)C(=O)c4ccc(C)nc4C3=O)CC[C@]3(C)[C@H](CC[C@@H]4[C@@]5(C)CC[C@H](OC(C)=O)C(C)(C)[C@@H]5CC[C@]43C)[C@@H]12,Not Active,,,5.88,
6.92,,,,6.03,6.96,6.08,,4.99,C=C(COC1=C(Cl)C(=O)c2ccc(C)nc2C1=O)[C@@H]1CC[C@]2(COC(C)=O)CC[C@]3(C)[C@H](CC[C@@H]4[C@@]5(C)CC[C@H](OC(C)=O)C(C)(C)[C@@H]5CC[C@]43C)[C@@H]12,Not Active,,,5.94,
6.89,,,,4.93,4.22,5.48,,4.89,C=C(COC1=C(Cl)C(=O)c2cccnc2C1=O)[C@@H]1CC[C@]2(COC(C)=O)CC[C@]3(C)[C@H](CC[C@@H]4[C@@]5(C)CC[C@H](OC(C)=O)C(C)(C)[C@@H]5CC[C@]43C)[C@@H]12,,,,4.64,4.20
5.97,,,Not Active,4.15,,5.94,,4.90,C=C(C)[C@@H]1CC[C@]2(COC3=C(Cl)C(=O)c4ccccc4C3=O)CC[C@]3(C)[C@H](CC[C@@H]4[C@@]5(C)CC[C@H](OC(C)=O)C(C)(C)[C@@H]5CC[C@]43C)[C@@H]12,,,,4.86,5.47
,,,,4.44,5.17,5.89,Not Active,4.02,C#CC(=O)OC[C@]12CC[C@@H](C(=C)C)[C@@H]1[C@H]1CC[C@@H]3[C@@]4(C)CC[C@H](OC5=C(Cl)C(=O)c6ccccc6C5=O)C(C)(C)[C@@H]4CC[C@@]3(C)[C@]1(C)CC2,Not Active,,,5.98,
5.95,Not Active,,,,4.96,5.79,,4.04,C=C(C)[C@@H]1CC[C@]2(COC3=C(Cl)C(=O)c4ccc(C)nc4C3=O)CC[C@]3(C)[C@H](CC[C@@H]4[C@@]5(C)CC[C@H](O)C(C)(C)[C@@H]5CC[C@]43C)[C@@H]12,Not Active,,,4.90,
